Experimental data reported in ChEMBL document CHEMBL1121387, “Analgesic narcotic antagonists. 1. 8 beta-Alkyl-, 8 beta-acyl-, and 8 beta-(tertiary alcohol)dihydrocodeinones and -dihydromorphinones” (1980).

What was measured:
[1] = system: Mus musculus; assay: Analgesic activity was measured by acetic acid writhing test in mouse by giving subcutaneous injection; format: functional; set-up: unit not given here
Outline: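 Male albino Charles River mice (18–22 g), five per dose, at least three doses per ED50. Salts are given in distilled water; free bases are dissolved with dilute HCl and then diluted with water. Drug is given s.c. 15 min before i.p. 0.5% HOAc (0.4 mL). Writhes are counted for 20 min, starting 5 min post-HOAc, and compared with controls. ED50 with 95% confidence limits by Litchfield–Wilcoxon.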

[2] = system: Rattus norvegicus; assay: Analgesic activity measured by rat tail flick assay following s.c. administration.; format: functional; set-up: unit not given here
Outline: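 Male albino rats (100–120 g). Two control reaction times are taken 30 min apart before dosing. For agonist activity, test drug is given subcutaneously with no morphine, and tail-flick reaction time is retested 20 min postdrug. Activity is judged against control groups. ED50 values with 95% confidence limits are obtained by Litchfield–Wilcoxon.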

| SMILES | ED50 [1] | ED50 [2] |
| --- | --- | --- |
| CCC(C)[C@H]1CC(=O)C2Oc3c(OC)ccc4c3C23CCN(C)C(C4)C13 (single isomer, unassigned; form 1) | >25 | – |
| COc1ccc2c3c1O[C@H]1C(=O)C[C@H](C(C)(C)C)C4C(C2)N(C)CCC341 (stereo partly specified) | 17.6 | >25 |
| CCCCCCCC[C@H]1CC(=O)[C@@H]2Oc3c(OC)ccc4c3C23CCN(C)C(C4)C13 (stereo partly specified) | 25.9 | >50 |
| CC[C@H]1CC(=O)[C@@H]2Oc3c(O)ccc4c3C23CCN(C)C(C4)C13 (stereo partly specified) | 0.41 | 1.12 |
| COc1ccc2c3c1O[C@H]1C(=O)C[C@H](C(C)C)C4C(C2)N(C)CCC341 (stereo partly specified) | 21.7 | >55 |
| COc1ccc2c3c1O[C@H]1C(=O)C[C@H](C)C4C(C2)N(C)CCC341 (stereo partly specified) | 4.9 | 10.2 |
| C=C(C)[C@H]1CC(=O)[C@@H]2Oc3c(OC)ccc4c3C23CCN(C)C(C4)C13 (stereo partly specified) | >50 | – |
| C=C[C@H]1CC(=O)[C@@H]2Oc3c(OC)ccc4c3C23CCN(C)C(C4)C13 (stereo partly specified) | 13.8 | 130 |
| COc1ccc2c3c1O[C@H]1C(=O)C[C@H](c4ccccc4)C4C(C2)N(C)CCC341 (stereo partly specified) | >50 | – |
| CCC(C)[C@H]1CC(=O)C2Oc3c(OC)ccc4c3C23CCN(C)C(C4)C13 (single isomer, unassigned; form 2) | 14.1 | – |
| CC[C@@H]1CC(=O)[C@@H]2Oc3c(OC)ccc4c3C23CCN(C)C(C4)C13 (stereo partly specified) | 3 | >30 |
| CCCC[C@H]1CC(=O)[C@@H]2Oc3c(OC)ccc4c3C23CCN(C)C(C4)C13 (stereo partly specified) | 27 | >50 |
| C[C@H]1CC(=O)[C@@H]2Oc3c(O)ccc4c3C23CCN(C)C(C4)C13 (stereo partly specified) | 0.24 | 1.6 |
| CC[C@H]1CC(=O)[C@@H]2Oc3c(OC)ccc4c3C23CCN(C)C(C4)C13 (stereo partly specified) | 1.8 | 20.3 |
| CCC[C@@H]1CC(=O)[C@@H]2Oc3c(OC)ccc4c3C23CCN(C)C(C4)C13 (stereo partly specified) | >25 | >25 |
| CCC[C@H]1CC(=O)[C@@H]2Oc3c(OC)ccc4c3C23CCN(C)C(C4)C13 (stereo partly specified) | 17.5 | – |
| COc1ccc2c3c1O[C@H]1C(=O)C[C@H](C4CC4)C4C(C2)N(C)CCC341 (stereo partly specified) | 42 | >25 |
| COc1ccc2c3c1O[C@H]1C(=O)C[C@@H](C)C4C(C2)N(C)CCC341 (stereo partly specified) | 2 | 3.8 |
